Measured values published in the RNAGym collection of RNA variant scans (doi:10.1038/nmeth.2970).

B1: NELF-E aptamer (parent)
chain: CCCAACGACUGCCGAGCGAGAUUACGCUUGAGCGCCCCACUGAGGAUGCCCACGGGCGAUUGGGGCACGG

Variants of: B1
Assay: HiTS-RAP
Settings: with NELF-E (Drosophila)
Outline: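 Aptamer DNA templates bearing a T7 promoter and a ter site were sequenced on an Illumina GAIIx flowcell. T7 RNA polymerase then transcribed them in situ, and GST-Tus halted transcription over 30 minutes at 37°C. After a 30-minute room-temperature equilibration with NELF-E-mOrange at 0.064 to 1000 nM in HEPES binding buffer, clusters were imaged, using only the first binding curve. Intensities normalised to sequencing intensity were averaged per sequence and fitted with weighted Hill fits to give Kd, retaining only fits whose variance stayed under 1,000,000.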

C6A C12G and A5U G56U are within 1.5-fold of each other in Kd: 6.54 nM for the first, 6.51 nM for the second.

First: A5U G56A
Second: A5U C37A
The Kd of the first is 1.9-fold lower: 7.71 nM for the first, 14.8 nM for the second. The first binds more tightly here.

Compared with A5U C38U, C6G G14A is 2.1-fold lower in Kd: 10.6 nM for the first, 5.15 nM for the second. The second binds more tightly here.

C6G G14U and C6A C9G are within 1.5-fold of each other in Kd: 6.12 nM for the first, 7.55 nM for the second.

A5U G64A and C6G G48A are within 1.5-fold of each other in Kd: 8.76 nM for the first, 11.6 nM for the second.

First: C6G G48U
Second: A5U G63A
The Kd of the first is 1.7-fold lower: 5.75 nM for the first, 9.5 nM for the second.

Compared with A5U G63U, C6A G7U is 2.4-fold lower in Kd: 15.8 nM for the first, 6.56 nM for the second.

Compared with C6G C35G, C6G C35U is 2.3-fold higher in Kd: 7.18 nM for the first, 16.8 nM for the second. The first binds more tightly here.

C6G C17G and C6G C17U are within 1.5-fold of each other in Kd: 5.02 nM for the first, 6.03 nM for the second.

C6A U10G and C6G G16A are within 1.5-fold of each other in Kd: 5.78 nM for the first, 5.84 nM for the second.

C6G G16U and C6G G26U are within 1.5-fold of each other in Kd: 6.81 nM for the first, 5.54 nM for the second.

Going from C6G G26A to C6G A52U, the Kd rises from 4.39 nM to 16.1 nM (3.7-fold). The first binds more tightly here.

First: C6G A52G
Second: C6G C38A
The Kd of the first is 10-fold lower: 4.45 nM for the first, 45.1 nM for the second. The first binds more tightly here.

First: C6G C38U
Second: C6G A8G
The Kd of the first is 1.9-fold higher: 10.4 nM for the first, 5.5 nM for the second. The second binds more tightly here.

C6G A8C and C6G A8U are within 1.5-fold of each other in Kd: 6.37 nM for the first, 5.7 nM for the second.

A5U G14U and A5U G14A are within 1.5-fold of each other in Kd: 6.34 nM for the first, 6.18 nM for the second.

Compared with C6G C53G, C6G C53U is 1.8-fold lower in Kd: 7.67 nM for the first, 4.15 nM for the second. The second binds more tightly here.

A5U U22G and A5U U22C are within 1.5-fold of each other in Kd: 6.13 nM for the first, 5.1 nM for the second.

C6G C13G and C6G C13U are within 1.5-fold of each other in Kd: 5.09 nM for the first, 4.96 nM for the second.

A5U U23A and A5U U23G are within 1.5-fold of each other in Kd: 5.58 nM for the first, 6.01 nM for the second.

Compared with C6G G58U, C6G C37A is 2.7-fold higher in Kd: 6.94 nM for the first, 18.7 nM for the second. The first binds more tightly here.

First: C6G C37U
Second: A5U G54A
The Kd of the first is 1.7-fold higher: 23.4 nM for the first, 13.9 nM for the second.

C6G G18A and C6G G18U are within 1.5-fold of each other in Kd: 4.48 nM for the first, 6.37 nM for the second.

Compared with C6G A59U, C6G A59G is 2.1-fold higher in Kd: 25.7 nM for the first, 54.9 nM for the second. The first binds more tightly here.

C6A A24G and A5U C57U are within 1.5-fold of each other in Kd: 7.36 nM for the first, 6.5 nM for the second.

Going from C6G G45A to C6G G45U, the Kd falls from 91 nM to 9.94 nM (9.2-fold).

A5U U47G and A5U U47A are within 1.5-fold of each other in Kd: 7.11 nM for the first, 10.5 nM for the second.

Compared with C6G G30U, C6G G30A is 1.5-fold lower in Kd: 6.84 nM for the first, 4.52 nM for the second. The second binds more tightly here.

C6G G34U and C6G G34A are within 1.5-fold of each other in Kd: 5.79 nM for the first, 8 nM for the second.

Compared with A5U C50U, A5U G65U is 1.7-fold lower in Kd: 15 nM for the first, 8.58 nM for the second.

A5U G65A and C6G A21U are within 1.5-fold of each other in Kd: 6.8 nM for the first, 5.06 nM for the second.

C6G A21G and C6G A67G are within 1.5-fold of each other in Kd: 5.74 nM for the first, 6.07 nM for the second.

C6G A67U and C6G C27U are within 1.5-fold of each other in Kd: 6.45 nM for the first, 5.23 nM for the second.

First: C6A A8U
Second: A5U C53U
The Kd of the first is 1.6-fold higher: 7.06 nM for the first, 4.46 nM for the second. The second binds more tightly here.

C6G G7U and C6G G7A are within 1.5-fold of each other in Kd: 5.56 nM for the first, 6.58 nM for the second.

C6G G7C and C6G A24U are within 1.5-fold of each other in Kd: 7.44 nM for the first, 8.62 nM for the second.

C6G A24G and A5U C66U are within 1.5-fold of each other in Kd: 5.79 nM for the first, 4.52 nM for the second.

C6G C51U and A5U G55A are within 1.5-fold of each other in Kd: 7.16 nM for the first, 7.03 nM for the second.

Going from A5U G55U to C6G G32A, the Kd falls from 8.79 nM to 4.6 nM (1.9-fold).

C6G C12U and C6G C12A are within 1.5-fold of each other in Kd: 5.53 nM for the first, 6.77 nM for the second.

First: C6G C12G
Second: C6G A43U
The Kd of the first is 15-fold lower: 5.68 nM for the first, 87.2 nM for the second.

First: C6G A43G
Second: C6A G11U
The Kd of the first is 5.2-fold higher: 34.4 nM for the first, 6.57 nM for the second. The second binds more tightly here.

C6G C9G and C6G C9U are within 1.5-fold of each other in Kd: 5.38 nM for the first, 5.58 nM for the second.

C6G A39C and C6G A39U are within 1.5-fold of each other in Kd: 24 nM for the first, 28.8 nM for the second.

C6G A39G and C6A U22G are within 1.5-fold of each other in Kd: 9.71 nM for the first, 7.16 nM for the second.

A5U G7U and A5U G7A are within 1.5-fold of each other in Kd: 6.92 nM for the first, 6.51 nM for the second.

C6G C36U and C6G A19U are within 1.5-fold of each other in Kd: 7.42 nM for the first, 5.95 nM for the second.

Compared with C6G A19G, A5U U41A is 15-fold higher in Kd: 5.53 nM for the first, 80.9 nM for the second.

A5U U41G and C6G C66A are within 1.5-fold of each other in Kd: 6.01 nM for the first, 5.34 nM for the second.

C6G C66U and A5U U10C are within 1.5-fold of each other in Kd: 5.41 nM for the first, 4.96 nM for the second.

A5U U10G and A5U U10A are within 1.5-fold of each other in Kd: 5.49 nM for the first, 7.7 nM for the second.

First: A5U G32A
Second: A5U G42A
The Kd of the first is 16-fold lower: 4.34 nM for the first, 67.8 nM for the second.

A5U G20U and A5U G20A are within 1.5-fold of each other in Kd: 7.83 nM for the first, 6.68 nM for the second.

Going from C6G G62A to C6G G62U, the Kd falls from 21.9 nM to 7.26 nM (3-fold).

C6G G54A and C6G G54U are within 1.5-fold of each other in Kd: 12.5 nM for the first, 9.57 nM for the second.

Going from C6G C50U to C6G C50G, the Kd falls from 16.1 nM to 5.53 nM (2.9-fold). The second binds more tightly here.

A5U U29G and A5U U29A are within 1.5-fold of each other in Kd: 5.91 nM for the first, 5.62 nM for the second.

A5U U29C and C6G C57U are within 1.5-fold of each other in Kd: 8.32 nM for the first, 6.1 nM for the second.

C6G C57G and C6A are within 1.5-fold of each other in Kd: 6.54 nM for the first, 6.13 nM for the second.

C6G and C6G G11U are within 1.5-fold of each other in Kd: 4.75 nM for the first, 5.8 nM for the second.

C6G G11A and C6G C40G are within 1.5-fold of each other in Kd: 6.31 nM for the first, 8.23 nM for the second.

First: C6G C40U
Second: C6G G42A
The Kd of the first is 1.7-fold higher: 70.3 nM for the first, 40.3 nM for the second.

Compared with C6G G42U, C6G A46G is 2.9-fold higher in Kd: 13.8 nM for the first, 40.5 nM for the second. The first binds more tightly here.

Going from C6G A46U to C6A C17G, the Kd falls from 56.8 nM to 7.95 nM (7.1-fold).

A5U G11U and A5U G11A are within 1.5-fold of each other in Kd: 6.52 nM for the first, 7.76 nM for the second.

C6G G20A and C6G G20U are within 1.5-fold of each other in Kd: 6.35 nM for the first, 6.34 nM for the second.

Going from A5U U61A to A5U U61C, the Kd rises from 41.2 nM to 85.8 nM (2.1-fold). The first binds more tightly here.

C6A U23G and A5U C12U are within 1.5-fold of each other in Kd: 7.03 nM for the first, 6.37 nM for the second.

C6G C33G and C6G C33U are within 1.5-fold of each other in Kd: 5.77 nM for the first, 5.41 nM for the second.

C6G A31U and C6G A31G are within 1.5-fold of each other in Kd: 5.5 nM for the first, 6.87 nM for the second.

First: C6G G44U
Second: C6G G44A
The Kd of the first is 7-fold lower: 8.75 nM for the first, 61 nM for the second.

C6G G55A and C6G G55U are within 1.5-fold of each other in Kd: 6.61 nM for the first, 6.23 nM for the second.

C6A C13G and C6G G56U are within 1.5-fold of each other in Kd: 5.49 nM for the first, 4.89 nM for the second.

Compared with C6G G56A, A5U C13G is 1.5-fold lower in Kd: 8.34 nM for the first, 5.56 nM for the second. The second binds more tightly here.

A5U C13U and C6G A15G are within 1.5-fold of each other in Kd: 7.12 nM for the first, 5.46 nM for the second.

C6G A15U and C6G C25G are within 1.5-fold of each other in Kd: 6.24 nM for the first, 5.65 nM for the second.

C6G C25U and A5U G34A are within 1.5-fold of each other in Kd: 5.65 nM for the first, 5.54 nM for the second.

A5U G18A and A5U G16U are within 1.5-fold of each other in Kd: 5.46 nM for the first, 6.86 nM for the second.

A5U G16A and A5U C17U are within 1.5-fold of each other in Kd: 8.1 nM for the first, 6.66 nM for the second.

A5U C17G and C6A U29G are within 1.5-fold of each other in Kd: 6.36 nM for the first, 6.91 nM for the second.

A5U U28C and A5U U28G are within 1.5-fold of each other in Kd: 7.9 nM for the first, 7.17 nM for the second.

First: C6G C49U
Second: C6G C49G
The Kd of the first is 2.3-fold higher: 20.2 nM for the first, 8.75 nM for the second.

Compared with A5U C25G, C6G G63U is 1.8-fold higher in Kd: 6.13 nM for the first, 10.8 nM for the second.

For C6G G63A, the Kd was 19.7 nM.
